Experimental data reported in the RNAGym collection of RNA variant scans (doi:10.1126/science.aae0568).
Fewer inactive variants are shown than the library holds.

B1: tRNA (parent)
chain: GUUCCGUUGGCGUAAUGGUAACGCGUCUCCCUCCUAAGGAGAAGACUGCGGGUUCGAGUCCCGUACGGAACG

Variants of: B1
Assay: yeast fitness relative to wild type (ratio to wild type); higher = fitter; tRNA-Arg(CCU), competitive growth, 37 C, YPD
Procedure, shortened: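 The tRNA-Arg(CCU) gene variants were made by chemical synthesis with a 3% per-site mutation rate at 69 sites and inserted at the native genomic locus of Saccharomyces cerevisiae. After pooling, the strains were competed in YPD at 37°C for 24 hours in six parallel replicates. Gene amplicons from the start population and each end population were read by 100-nucleotide paired-end sequencing, and Darwinian fitness relative to wild type was taken from genotype frequency changes. Genotypes needed ≥ 100 starting reads, and estimates < 0.5 were set to 0.5.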

Variant | yeast fitness
C11G U13G G56A A69C | ≤ 0.5
C11G C29A U35G A43G A70C | ≤ 0.5
C11G U13G A65C | ≤ 0.5
C11G G39A A40C C60U G68U | ≤ 0.5
C11G G12A C22U G39A U64A | ≤ 0.5
C11G A37C C46G G48A C49U | ≤ 0.5
C11G C24U C49A | 0.547
C11G C29U U35C A36C | ≤ 0.5
C11G C29U U59A A69U | ≤ 0.5
C11G G18A C29U A40G C62U | ≤ 0.5
C11G C46A A65G | ≤ 0.5
C11G A40G A45G G52A | 0.577
C11G G18U C22U C33U A43G | ≤ 0.5
C11G C29U | 0.557
C11G C29G | 0.84
C11G G12C C60A C61A | ≤ 0.5
C11G A37C C46G G48A | ≤ 0.5
C11G A36C A43U | ≤ 0.5
C11G G56A C62U | ≤ 0.5
C11G A37C C66G G68U | ≤ 0.5
C11G C29G C31G | ≤ 0.5

Variant | yeast fitness
C11G G12A U19C | ≤ 0.5
C11G G67C | 0.581
C11G C60G C61U | 0.555
C11G C34G | 0.524
C11G C34U | 0.672
C11G C34A | 0.585
C11G C29A A43C U64C | ≤ 0.5
C11G C30G C49U C61G A70G | ≤ 0.5
C11G C62U | 0.579
C11G G48A G63A A65C | ≤ 0.5
C11G C24G G52C C55G | 0.813
C11G G12A C24A C30G C46U C66G | 0.585
C11G G63C G67C | ≤ 0.5
C11G G58A A69U | 0.571
C11G C30U C34U | ≤ 0.5
C11G C34G A65U | ≤ 0.5
C11G C27G C31A C60G | ≤ 0.5
C11G G48A A65U | 0.525
C11G C27U U28A G52A C55U | ≤ 0.5
C11G C30G C31G U32A | ≤ 0.5
C11G C49U C61A A70G | ≤ 0.5

Variant | yeast fitness
C11G A65G | 0.696
C11G A65U | 0.656
C11G A65C | 0.594
C11G C46A C49U U54C C60U | ≤ 0.5
C11G C46U A65U | 0.561
C11G A37G G52C A70U | 0.57
C11G C27U A43C A65G | ≤ 0.5
C11G A36G G67U A69C | ≤ 0.5
C11G C46A C61G A65G | ≤ 0.5
C11G U13C A14G G17A G48C C62U C66G A70G | ≤ 0.5
C11G A45G C49U C55A | ≤ 0.5
C11G G18A G44U A65C | ≤ 0.5
C11G G41C A42C A43U | ≤ 0.5
C11G A37C C62G C66U | ≤ 0.5
C11G A65U A69U | 0.625
C11G C24G C55U A65U | ≤ 0.5
C11G G52A A69C | ≤ 0.5
C11G C31A G39A G48A C61U A65C | 0.56
C11G C29U A57G | ≤ 0.5
C11G A40G C61A | 0.605
C11G C31G U47C C55G | ≤ 0.5

Variant | yeast fitness
C11G G41A U47A C49U U59C G67C A70U | ≤ 0.5
C11G C22A C31U A42G C66U | ≤ 0.5
C11G A21U U35A | ≤ 0.5
C11G G25C G48C G51C C66A | ≤ 0.5
C11G G38A C66U | ≤ 0.5
C11G C22A C31A A40G | ≤ 0.5
C11G G52C G67C | ≤ 0.5
C11G C29G G50C | ≤ 0.5
C11G C27U C33U | 0.584
C11G G38A | 0.63
C11G G17C C34A A43C G56C C61A A65C | ≤ 0.5
C11G G44C A57C C60U | 0.518
C11G C24U C31G C33U A43U | ≤ 0.5
C11G G39C U47C | ≤ 0.5
C11G C22G C27G C49U C62U | ≤ 0.5
C11G C24G C27G G48C | ≤ 0.5
C11G C46G C62A | ≤ 0.5
C11G C46U G51C C66G | ≤ 0.5
C11G A21U C31G | ≤ 0.5
C11G A21U G51C | ≤ 0.5
C11G C27G C55A | ≤ 0.5
